Data on 20 compounds can be found in PubChem BioAssay.

Test [1] is described as follows: S. cerevisiae growth inhibition in permissive medium (OD615), pilot counter-assay for S. cerevisiae lifespan shortening project, permissive growth control (AID 705;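 active = growth inhibition above 25% in both replicates, a cutoff set 3 SD above the mean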). To be noted: OD615, 24 h, at 10 µM, stronger effect = higher value. The gist of the method:
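Test system: Saccharomyces cerevisiae strain carrying genetically modified DeaD replicative-lifespan system; buffer or medium: SC raffinose/galactose permissive medium; dosing: one dose 10 µM, DMSO 0.25% final; times: 24 h exposure, 30 °C; measured by: OD at 615 nm; read-out basis: growth inhibition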

Test [2] can be described thus: S. cerevisiae growth inhibition in restrictive medium, OD615, pilot screen, restrictive growth control, yeast lifespan reduction project (AID 706;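 active = growth inhibition above a set limit, 3 SD over mean compound inhibition, in both replicates, cut at about 43% in these data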;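 note: modified DeaD lifespan yeast strain shifted to restrictive glucose medium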). To be noted: OD615, 48 h, at 10 µM, stronger effect = higher value. In outline:
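material = engineered S. cerevisiae DeaD strain | buffer or medium = glucose-based CSMM-D restrictive medium | dosing = one concentration, 10 µM final, 0.25% DMSO | schedule = 4 h pre-growth plus 48 h compound exposure, 30 °C | detection = OD615 absorbance reading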

A short description of test [3]: doxorubicin toxicity protection in MRP-1 cells – H69AR cells, CellTiter-Glo, duplicate, MRP-1 activator project, pilot screen (AID 807).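 Note: compound pretreatment 18-22 h then 72 h combined with doxorubicin; 0% = doxorubicin alone and 100% = vehicle without doxorubicin.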 To be noted: H69AR viability with doxorubicin, CellTiter-Glo luminescence; at 10 µM; stronger effect = higher value. (ATP-based viability assays read luminescence as a measure of living cells.)
Test [4] in a line: viability of HCT116 without oncogenic beta-catenin – human colon tumor cells, pilot screen (AID 823;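 active = cell viability at or below a set limit in both duplicate runs, the limit being the all-compound median minus 4 SD, cut at about 23% in these data, passing the limit was not always enough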;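 note: 0% = wells killed by 20 µM Hyamine and 100% = untreated DMSO cell wells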). The note with it: HCT116 beta-catenin knockout viability, CellTiter-Glo, 60 h; at 10 µM; stronger effect = lower value.
A short description of test [5]: RAM pathway blockade in budding yeast – dse1pr::URA3 reporter, 5-FOA selection, pilot screen (AID 869;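 active = inhibition over a set limit, the all-compound mean plus 3 SD, in both replicate runs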;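 note: 0% = DMSO wells with no growth and 100% = 10 µM 1-NA-PP1 with full growth; RAM network block rescues cells from 5-FOA so hits raise OD615 growth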). To be noted: S. cerevisiae dse1pr::URA3 5-FOA growth, OD615, 2 d; at 10 µM; stronger effect = higher value; strain carries analog-sensitive mutant Cbk1 kinase.
A short description of test [6]: RAM signaling pathway blockade in yeast – S. cerevisiae, Pdr1DBD-CYC8 efflux-inhibited sensitized strain, primary screen (AID 1298;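 active = RAM network inhibition above 8.4% in each of two replicates, 3 SD over the compound average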;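 note: 0% = DMSO untreated cells without growth and 100% = 10 µM 1-NA-PP1 full growth; higher means more yeast growth rescued from 5-FOA killing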). The note with it: S. cerevisiae cbk1-as DSE1-URA3 strain, 5-FOA growth OD615, 2 d; at 50 µM; stronger effect = higher value.

Unmarked numbers belong to inactive results. Inconclusive results are not listed. The source made the active and inactive calls.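 Rule for the calls, unless noted: active = viability increase at or above a cutoff of the median across tested compounds plus 3 SD (cut at about 8.5% in these data, passing the limit was not always enough); inconclusive = some gains above the cutoff, reason not given; inactive = the rest.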

Turning to `c1ccc(Nc2nc(N3CCCCC3)nc(N3CCNCC3)n2)cc1`, the growth inhibition in test [1] was -9.86%; in test [2] it was -6.95%. Moreover, the viability increase in test [3] is -8.19%. Besides, the viability in test [4] is 3.71% (active). Also, the inhibition in test [5] was 0.98%. Also, the RAM network inhibition in test [6] was 3.63%.

`Cn1c(/C(C#N)=C2/CCCCCN2)nc2ccccc21`: the growth inhibition in test [1] is -8.98%; in test [2] it was -2.55%. The viability increase in test [3] was -2.4%. Besides, in test [4], the viability is 89.6%. For the same compound, the inhibition in test [5] is 0.395%. The RAM network inhibition in test [6] was 1.35%.

As for `CCOc1ccc(NC(=O)CSc2nnc(-c3ccccc3)n2N)cc1`, the figures for the growth inhibition in test [1] and in test [2] were -8.33% and -0.575%, respectively. For the same compound, the viability increase in test [3] was -6.71%. Moreover, the viability in test [4] was 93.8%. Besides, the inhibition in test [5] was 0.495%. In addition, the RAM network inhibition in test [6] was 2.18%.

`COc1ccccc1N1CCN(CC(=O)Nc2cc(C)nn2-c2nc(C)cc(C)n2)CC1`: the growth inhibition is -5.77% in test [1] and -18.8% in test [2]. The viability increase in test [3] was -7.06%. Moreover, the viability in test [4] was 19.6% (active). Also, the inhibition in test [5] was 1.77%. The RAM network inhibition in test [6] is 6.51%.

On to `N#Cc1c(N)nc2c(c1-c1ccc3c(c1)OCO3)CCCCCC2`, for which the values for the growth inhibition in test [1] and in test [2] were -18% and -4.1%, respectively. Moreover, the viability increase in test [3] is -5.55%. Besides, in test [4], the viability was 84.8%. Also, the inhibition in test [5] was 2.68%. Further, the RAM network inhibition in test [6] is 6.96%.

For `CCOc1cccc2c1OC1(C)CC2NC(=O)N1c1cccc(Cl)c1` (stereo not given), the growth inhibition in test [1] is -12%; in test [2], 5.29%. In test [3], the viability increase is -1.53%. In addition, the viability in test [4] was 99.2%. Moreover, the inhibition in test [5] is -0.045%. In test [6], the RAM network inhibition is 5.25%.

As for `CC(C)Sc1nc(N)c2c3c(sc2n1)CN(C)CC3`, the growth inhibition in test [1] was -10.7%; in test [2], 9.69%. Also, the viability increase in test [3] is -3.04%. The viability in test [4] is 101%. The inhibition in test [5] was 1.16%. Besides, the RAM network inhibition in test [6] was 5.2%.

`CN(C)CCCNC(=O)CC(c1ccc(F)cc1)c1ccco1` (stereo not given): the growth inhibition in test [1] is -28.8%; in test [2] it was 0.42%. Besides, in test [3], the viability increase was -2.97%. The viability in test [4] was 77.9%. Moreover, in test [5], the inhibition is 0.69%. Besides, in test [6], the RAM network inhibition was 5.45%.

Take `S=c1nc(-c2ccccc2)n(CCN2CCOCC2)c2c1CCCC2`: the values for the growth inhibition in test [1] and in test [2] were -2.79% and 19.1%, respectively. Further, the viability increase in test [3] is -4.18%. Moreover, the viability in test [4] is 92.6%. Also, in test [5], the inhibition is 1.71%. The RAM network inhibition in test [6] is 6.76%.

On to `CC(=O)c1ccc(N2CCN(C(=O)c3ccc(NC(=O)C4CCCO4)cc3)CC2)cc1` (stereo not given), for which the growth inhibition in test [1] was -23.3%; in test [2], -4.79%. The viability increase in test [3] is -3%. The viability in test [4] is 91.2%. Further, the inhibition in test [5] was 2.3%. Further, the RAM network inhibition in test [6] was 1.4%.

As to `Cc1nn(CCO)c(C)c1Oc1ccccc1O`, the growth inhibition in test [1] was 6.79%; in test [2], 4.62%. Further, the viability increase in test [3] is -1.47%. In addition, in test [4], the viability was 102%. In test [5], the inhibition was 1.96%. Also, the RAM network inhibition in test [6] is 1.86%.

Consider `Cc1ccccc1-c1nnc(SCC(=O)Nc2ccc(Cl)cc2)n1N`, for which the growth inhibition in test [1] is -8.16%; in test [2], 0.61%. In addition, in test [3], the viability increase was 2.22%. In addition, in test [4], the viability was 94.5%. Further, the inhibition in test [5] was 1.17%. In addition, the RAM network inhibition in test [6] was 5.42%.

Turning to `Cc1ccnc(Sc2nc3c(c(=O)[nH]c(=O)n3C)n2CCCc2ccccc2)n1`, the growth inhibition was -17.7% in test [1] and 2.31% in test [2]. Besides, in test [3], the viability increase was -2.18%. Moreover, the viability in test [4] was 91.8%. The inhibition in test [5] was 1.6%. In addition, the RAM network inhibition in test [6] was 1.4%.

As for `Cc1nc(-n2nnc3ccccc32)c2c3c(sc2n1)CCCC3`, the growth inhibition in test [1] was -14.5%; in test [2], 0.92%. In test [3], the viability increase is -2.54%. For the same compound, the viability in test [4] is 82%. For the same compound, in test [5], the inhibition is 1.11%. Besides, the RAM network inhibition in test [6] is 3.02%.

Take `Cc1ccc(Cl)cc1N1CCN(S(=O)(=O)c2cccc(S(=O)(=O)N3CCCC3)c2)CC1`: the growth inhibition in test [1] was -4.5%; in test [2] it was 12%. Further, the viability increase in test [3] is 0.04%. Besides, the viability in test [4] is 83.5%. Also, the inhibition in test [5] was 2.14%. For the same compound, the RAM network inhibition in test [6] is 6.44%.

For `Cc1cc(NC(=O)CN2CCN(c3ncccn3)CC2)no1`, the growth inhibition in test [1] is -7.78%; in test [2], -9.4%. In addition, the viability increase in test [3] was -1.38%. For the same compound, in test [4], the viability was 98.6%. The inhibition in test [5] was 0.71%. The RAM network inhibition in test [6] is 3.12%.

For the compound `COc1ccc(-c2nnc(NC(=O)c3cc(Cl)ccc3Cl)o2)cc1`, the growth inhibition in test [1] was 4.57%; in test [2], 4.36%. In addition, in test [3], the viability increase was -5.58%. Also, the viability in test [4] is 35.9%. The inhibition in test [5] was 2.53%. Moreover, the RAM network inhibition in test [6] was 8.05%.

For `COc1cc(-c2nc3cnccn3c2Nc2ccc3c(c2)OCCO3)ccc1O`, the growth inhibition in test [1] is -15.6%; in test [2], -2.52%. The viability increase in test [3] is -7.25%. For the same compound, the viability in test [4] is 84.5%. In addition, in test [5], the inhibition is 2.98%. For the same compound, the RAM network inhibition in test [6] was 11.8%.

Take `CCOC(=O)CNC(=O)c1cn(CC)c(=O)c2cc(OC)c(OC)cc12`: the growth inhibition was -14.4% in test [1] and -5.67% in test [2]. Also, in test [3], the viability increase was -2.48%. Moreover, the viability in test [4] is 103%. Besides, the inhibition in test [5] is 2.65%. Besides, in test [6], the RAM network inhibition was 2.7%.

With `COCCCNC(=O)c1ccc(Cn2c(=O)[nH]c3ccccc3c2=O)cc1`, the growth inhibition is -10.2% in test [1] and -0.91% in test [2]. Also, the viability increase in test [3] was -5.59%. In addition, the viability in test [4] was 34.9%. Also, the inhibition in test [5] was 1.89%. Moreover, the RAM network inhibition in test [6] is 5.69%.

One may read the viability as a read-out of living cells in per cent, often relative to untreated cells. As usually defined, the inhibition is the change of the read-out against control, counted positive when it falls.
